TPT1 inhibitor – blocks Candida albicans tRNA 2'-phosphotransferase | recombinant caTPT1, FP RNA substrate dephosphorylation | inhibition, % at 5 µM | 300,000 compounds, 0.81% hits | AID 1962;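 active = inhibition above the mean of all tested compounds plus 3 SD, set per screening campaign, cut at about 24% in these data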
CSN inh – inhibitors of human CSN-mediated cullin deneddylation; AID 651999; Q92905; 360,000 compounds, 0.38% hits; inhibition, % at 12.5 µM; Purified CSN, SCF-Nedd8-OG deneddylation, fluorescence polarization;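 active = pattern-corrected inhibition above about 35%, with an unprinted fluorescence ratio check between 0.5 and 1.5, limit read from the data, passing the limit was not always enough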
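Assay system: HEK293T-derived human Csn5 enzyme; quantity: 0.24 nM enzyme; medium: Tris/NaCl/DTT buffer, pH 7.5; also added: substrate SCFSkp2-Nedd8OG, 10 nM; doses: 12.5 µM compound; schedule: 90 min reaction at room temperature; signal: FP; read-out: % inhibition of substrate cleavage by Csn5; benchmarks: substrate-only high control, full reaction low control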
PKA-R2B act – activates the human PKA-R2B holoenzyme complex; PKA-R2B holoenzyme dissociation, Cy5-IP20 fluorescence polarization; R2B truncated from residue 108, S112A mutant; 0% DMSO only, 100% 113 µM cGMP; 340,000 compounds, 0.079% hits; AID 504700; activation, % at 11.4 µM; P22694+P31323;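 active = activation above a cutoff set at the mean over all compounds plus 3 SD, cut at about 18% in these data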;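 note: higher means more holoenzyme dissociation and a rise in polarization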
PKA-R1A activ – activators of PKA-R1A complex; P00514+P68181; PKA-R1A dissociation, Cy5-IP20 fluorescence polarization; scaled: DMSO 0%, 113 µM cGMP 100%; activation, % at 11.4 µM; 340,000 compounds, 0.083% hits;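 active = percent activation above the mean of all tested compounds plus 3 SD, cut at about 19% in these data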;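 note: higher means more PKAc released from R1A so a rise in polarization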
Rpn11 inh – blocks the human proteasome subunit Rpn11; 360,000 compounds, 0.59% hits; calls only at 20 µM; O00487; human 26S proteasome, Ub4-pepOG fluorescence polarization; 20S core pre-blocked with epoxomicin; AID 588493;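 active = inhibition at 20 µM, scaled to each plate's controls, above about 33%, limit read from the data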
HNF4A DNA FP – change in binding of human HNF4 alpha to DNA | activity change, % at 10 µM | AID 1224865 | 360,000 compounds, 0.3% hits | HNF4a-FITC DNA binding, fluorescence polarization, 1 h | P41235; in the data active = activity change above about 30%, passing the limit was not always enough
Target sequence (P41235 whole entry, looked up): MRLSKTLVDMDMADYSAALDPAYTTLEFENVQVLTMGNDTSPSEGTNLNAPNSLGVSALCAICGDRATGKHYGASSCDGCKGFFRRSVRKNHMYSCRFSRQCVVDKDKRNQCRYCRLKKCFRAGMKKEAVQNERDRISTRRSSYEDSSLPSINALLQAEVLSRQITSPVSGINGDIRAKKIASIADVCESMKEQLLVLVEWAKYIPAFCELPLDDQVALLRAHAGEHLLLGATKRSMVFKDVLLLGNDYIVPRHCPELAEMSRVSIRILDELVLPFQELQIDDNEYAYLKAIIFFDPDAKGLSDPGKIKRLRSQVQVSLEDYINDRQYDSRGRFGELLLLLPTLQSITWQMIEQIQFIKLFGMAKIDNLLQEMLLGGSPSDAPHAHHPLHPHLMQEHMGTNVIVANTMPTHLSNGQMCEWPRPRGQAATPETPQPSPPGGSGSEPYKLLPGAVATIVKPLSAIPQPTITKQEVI
TPT1 inh confirm – confirmation of Candida albicans TPT1 inhibitors; shares compounds with TPT1 inhibitor; recombinant caTPT1, fluorescence polarization, RNase T1 coupled; inhibition, % at 5 µM; 2,400 compounds, 74% hits;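 active = inhibition above the primary screen limit, the mean inhibition of all tested compounds plus 3 SD, cut at about 25% in these data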
RNase T1 inh – counter-screen for TPT1 inhibitors: inhibitors of Aspergillus oryzae RNase T1; shares compounds with TPT1 inhibitor; inhibition, % at 5 µM; 2,400 compounds, 83% hits; AID 2153; RNase T1 cleavage, fluorescence polarization, 1536-well;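 active = inhibition above the solvent-only control well mean plus 3 SD, limit set per screening run, cut at about 23% in these data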;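 note: inhibitors block cleavage so intact labeled substrate keeps polarization high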
Target sequence (P00651 whole entry, looked up): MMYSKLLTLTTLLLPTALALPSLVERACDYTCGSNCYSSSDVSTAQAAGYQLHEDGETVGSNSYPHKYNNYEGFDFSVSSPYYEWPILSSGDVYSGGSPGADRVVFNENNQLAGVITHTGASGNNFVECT
Large screens that a line does not name were inactive (follow-up assays come after a bar, where shown). Shown are actives, neighbours in structure and some others; about 1.6% of the full set was active somewhere.

COC(=O)C[C@@H]1OC[C@H](C(C)C)N1S(=O)(=O)c1ccc(C)cc1	none (no result: TPT1 inhibitor, PKA-R2B act, PKA-R1A activ, Rpn11 inh)
C[C@H]1CN([C@@H](C)CO)C(=O)c2cc(Br)cnc2O[C@@H]1CN(C)C(=O)CN(C)C	none (no result: TPT1 inhibitor)
C=CCNC(=O)/C(C#N)=C\c1cc(Cl)c(O)c(OCC)c1	TPT1 inhibitor 25 | TPT1 inh confirm 34 | RNase T1 inh 42
Oc1ccc(Nc2nc3ccccc3nc2Nc2ccc(O)cc2)cc1	TPT1 inhibitor 52.1, Rpn11 inh active, HNF4A DNA FP 44.1 | TPT1 inh confirm 49.1 | RNase T1 inh 66.7
CN(C)S(=O)(=O)c1ccc(NC(=O)CN2CCCc3ccccc32)cc1	TPT1 inhibitor 51 (not shown: Rpn11 inh) | TPT1 inh confirm 42 | RNase T1 inh 54
Cc1cc(C)cc(C(=O)NC(CC(N)=O)c2ccc(NC3CCCCCCC3)c([N+](=O)[O-])c2)c1 (stereo unspecified)	none
COc1cccc(-c2c(C(=O)N/N=C/c3ccco3)nnn2-c2nonc2N)c1	none
O=C1NC(=Nc2ccccc2Cl)S/C1=C\c1cc([N+](=O)[O-])ccc1O	TPT1 inhibitor 88, HNF4A DNA FP 76 (not shown: Rpn11 inh) | TPT1 inh confirm 99 | RNase T1 inh 99
O=C(O)C1C2CCC(C2)C1C(=O)NCc1ccco1 (stereo unspecified)	none
Cc1ccc(C2NC(=O)c3c(sc4c3CCN(C)C4)N2)s1 (stereo unspecified)	TPT1 inhibitor 64 (not shown: Rpn11 inh) | TPT1 inh confirm 38 | RNase T1 inh 47
CN(C)S(=O)(=O)c1cc(NC(=O)CN2CCCc3ccccc32)ccc1Cl	TPT1 inhibitor 46 (not shown: Rpn11 inh) | TPT1 inh confirm 51 | RNase T1 inh 61
Cc1cc(=O)oc(C)c1C(=O)Nc1ccc2ncccc2c1	TPT1 inhibitor 25 | TPT1 inh confirm 35 | RNase T1 inh 45
Cc1cccc(N/C=C/c2onc(C)c2[N+](=O)[O-])c1	TPT1 inhibitor 62 | TPT1 inh confirm 64 | RNase T1 inh 73
CN(C)c1ccc(C=c2c3cc([N+](=O)[O-])ccc3n3c2cc(-c2ccccc2)[n+]3C)cc1	none (no result: TPT1 inhibitor)
COc1ccc(CN2C(=O)Cc3c2nc(N)c2c(N)nc(N4CCCCC4)c(C#N)c32)cc1	TPT1 inhibitor 30.6 (no result: CSN inh, PKA-R2B act, PKA-R1A activ, Rpn11 inh, HNF4A DNA FP) | TPT1 inh confirm 58.3 | RNase T1 inh 68.1
O=C1S/C(=C\c2ccc(N3CCOCC3)o2)C(=O)N1c1ccccc1	TPT1 inhibitor active (not shown: Rpn11 inh) | TPT1 inh confirm 185 | RNase T1 inh 166
CCOC(=O)c1nnn(-c2ccc([N+](=O)[O-])cc2)c1C	none
Cn1cc(/C=C2\SC(=S)N(NC(=O)c3ccccc3Cl)C2=O)c2ccccc21	TPT1 inhibitor 76 | TPT1 inh confirm 176 | RNase T1 inh 162
O=[N+]([O-])c1cc2c(c([N+](=O)[O-])c1)Nc1ccccc1O2	none (no result: TPT1 inhibitor)
O=C(NCC1CCCO1)c1ccc(CSCc2cccc(F)c2)o1 (stereo unspecified)	none
N#CC1=CN(Cc2ccccc2)C=C(/C=N/Nc2ccccc2)C1	TPT1 inhibitor 25 | TPT1 inh confirm inactive | RNase T1 inh 25
CCN1CCS/C1=C/C=C/C1=[N+](CC)CCS1	TPT1 inhibitor 25 | TPT1 inh confirm 25 | RNase T1 inh 33
O=C(O)c1ccccc1-c1ccc(/C=C2\SC(=O)N(c3ccccc3)C2=O)o1	none
CCCCc1nc2cc(C(=O)N3CCN(c4nc(C)cnc4C)CC3)ccc2o1	none
O=C1[C@@H]2Cc3c([nH]c4ccccc34)C(c3ccccc3)N2C(=O)CN1CCO (stereo partly specified)	none
CN(Cc1ccccc1)c1cc(Cl)nc(N)n1	none
Cc1cc(O)ccc1N/C=C/c1onc(C)c1[N+](=O)[O-]	none
COc1ccccc1-c1noc(-c2cc(OC)c(OC)c(OC)c2)n1	none
O=C(COc1ccccc1[N+](=O)[O-])Nc1ccc(NC(=O)c2cc3ccccc3o2)cc1	none
Cc1cccc(/C=C(\C(=O)C(=O)O)c2ccc3ccccc3n2)c1	none
CC(=O)c1cc(NC(=O)c2ccc(Cl)cc2)c(=O)oc1/C=C/N(C)C	TPT1 inhibitor 132, CSN inh 55, HNF4A DNA FP 121 (not shown: Rpn11 inh) | TPT1 inh confirm 108 | RNase T1 inh 110
CCOC(=O)C1(Cc2cccc(F)c2)CCN(Cc2nc(CC)[nH]c2C)CC1	TPT1 inhibitor 87, HNF4A DNA FP 75 (not shown: Rpn11 inh) | TPT1 inh confirm 102 | RNase T1 inh 107
Cc1cccn2c(CNC3CCCc4ccccc43)c(C(=O)N3CCOCC3)nc12 (stereo unspecified)	none
C=CCn1c(SCc2cccc(OC)c2)nnc1-c1ccncc1	none
COc1ccc(CC(=O)NCC2CCCN(Cc3cc(OC)cc(OC)c3)C2)cc1 (stereo unspecified)	none
CCOC(=O)N1CCN(C(=O)c2cc(COc3ccc(F)cc3F)on2)CC1	none
Cc1nc2ccccc2n1/N=C/c1ccc([N+](=O)[O-])s1	TPT1 inhibitor 28.4 (not shown: Rpn11 inh) | TPT1 inh confirm 35.6 | RNase T1 inh 59.0
COc1cc(/C=C2\SC(N)=NC2=O)cc(Br)c1O	TPT1 inhibitor 59, CSN inh 47, HNF4A DNA FP 38 (not shown: Rpn11 inh) | TPT1 inh confirm 69 | RNase T1 inh 78
CCS(=O)(=O)C1=NN2C(=N)/C(=C\c3ccc(OS(=O)(=O)c4ccccc4)cc3)C(=O)N=C2S1	none
CCC(C)N=Cc1c(Nc2ccccc2)nc2c(C)cccn2c1=O (stereo unspecified)	none
CC(C)c1cc(=O)oc2c3c4c(cc12)CCCN4CCC3	TPT1 inhibitor 28.8 | TPT1 inh confirm 32.0 | RNase T1 inh 41.3
COc1ccc2c(c1)c(/C=C/c1cc[n+](C)cc1)cn2C	TPT1 inhibitor 72.2, CSN inh 73.9 (not shown: Rpn11 inh) | TPT1 inh confirm 87.7 | RNase T1 inh 90.7
CC(C)(C)C(=O)O/N=C(\N)COc1cccc(Cl)c1	none
N#C/C(=C\c1ccc(O)c(O)c1)C(=O)c1ccc(O)c(O)c1	TPT1 inhibitor 27 (not shown: Rpn11 inh) | TPT1 inh confirm 69 | RNase T1 inh 74
COc1ccc(-c2ccc(-c3noc(-c4cccs4)n3)c(OC)n2)cc1	TPT1 inhibitor 26 (not shown: Rpn11 inh) | TPT1 inh confirm 28 | RNase T1 inh 39

Bioassay records from PubChem.
